As a reminder, the viability is a read-out of living cells in per cent, often relative to untreated cells. The inhibition is the drop in the measured response relative to a control, in per cent.

The source made the active and inactive calls.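 Rule for the calls, unless noted: active = viability at or below 10% of carrier control in both of two separate runs; inconclusive = viability at or below 10% in only one of the two runs; inactive = the rest.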

Assay [1] is described as follows: Her2 expression decrease, cell viability multiplex – SKBR3 breast tumor cells, AlphaScreen, ATP viability, primary screen (AID 461;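 active = Her2 level under about 52% in both replicate screens, with viability over 70% of control, limit read from the data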;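 for Her2 level: lower value means less Her2 protein in the cells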;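 for viability: percent of carrier control wells set as 100% viability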). As to conditions: SKBR3 Her2 protein level, 18-24 h, measured here: SKBR3 viability, ATP luminescence, at 10 µM. For orientation: Alpha assays give light when donor and acceptor beads are brought close together.
Assay [2] addresses Receptor tyrosine-protein kinase erbB-2 (Homo sapiens) (UniProt P04626). The assay is described as above. As to conditions: 18-24 h, at 10 µM, stronger effect = lower value.
The nature of assay [3]: reduced viability of SK-BR-3 breast cancer cells – cell-based, 24 h, human, pilot screen (AID 572).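 Note: compound exposure lasted between 18 and 24 h rather than exactly 24 h; 100% = carrier-treated control wells.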 As to conditions: SK-BR-3 viability, CellTiter-Glo luminescence, at 10 µM, stronger effect = lower value. On the technique in general: In ATP-based viability assays light output follows the ATP content of the culture.
Assay [4] is described as follows: HUVEC growth inhibition – cell-based, human, primary screen (AID 575;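 active = viability at or below 30% in both replicate assays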;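 note: 100% = median of untreated cell wells with 0.1% DMSO on each plate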). As to conditions: HUVEC proliferation, CellTiter-Glo luminescence, 72 h; at 10 µM; stronger effect = lower value. The procedure, abridged: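 Test system: primary human umbilical vein endothelial cells; medium: endothelial basal medium with 2% FBS plus growth supplements; dosing: 10 µM compound only; times: 72 h treatment at 37 °C; signal: CTG luminescence; read-out: % viability relative to median vehicle-well signal on each plate; control set: vehicle and MePR control wells; plate: 384-well, collagen-coated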

A short description of assay [5]: H69AR cell proliferation blockers – human, duplicate replicates, primary screen (AID 580;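 active = viability at or under a set limit in both replicates, limit being median viability minus 3 SD, cut at about 48% in these data, passing the limit was not always enough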;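 note: 100% = mean luminescence of untreated wells and 0% = no signal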). As to conditions: H69AR lung tumor cells viability, ATP luminescence, 72 h; at 10 µM; stronger effect = lower value.
Assay [6] in a line: MRP1 drug-resistance reversers in H69AR cells – cell-based, doxorubicin co-treatment, pilot screen (AID 601;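 active = viability loss from added drug above about 55%, and viability with drug at most 40%, in both replicates, limit read from the data, passing the limit was not always enough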). As to conditions: CellTiter-Glo, 72 h, at 10 µM; for differential viability (reversal): stronger effect = higher value.
Assay [7] is described as follows: yeast transport mutant growth inhibition pilot in 384-well plates, post-Golgi transport modulator project (AID 636; in the data active = inhibition above about 31%). As to conditions: absorbance 615 nm, about 18 h, stronger effect = higher value.
A short description of assay [8]: growth suppression of yeast trafficking mutant, preliminary HTS, modulators of trafficking downstream of Golgi apparatus project, 1536-format plate, OD 615 nm (AID 637; in the data active = inhibition above about 30%). As to conditions: yeast transport mutant growth, absorbance 615 nm, 18 h; stronger effect = higher value.
Where [9] appears, read: H69AR cells + 2 uM doxorubicin, measured here: viability with 2 uM doxorubicin, stronger effect = lower value.
The mark [10] stands for this setting: H69AR cells, compound alone cytotoxicity.

Receptor tyrosine-protein kinase erbB-2 (Homo sapiens), sequence (P04626 whole entry, looked up): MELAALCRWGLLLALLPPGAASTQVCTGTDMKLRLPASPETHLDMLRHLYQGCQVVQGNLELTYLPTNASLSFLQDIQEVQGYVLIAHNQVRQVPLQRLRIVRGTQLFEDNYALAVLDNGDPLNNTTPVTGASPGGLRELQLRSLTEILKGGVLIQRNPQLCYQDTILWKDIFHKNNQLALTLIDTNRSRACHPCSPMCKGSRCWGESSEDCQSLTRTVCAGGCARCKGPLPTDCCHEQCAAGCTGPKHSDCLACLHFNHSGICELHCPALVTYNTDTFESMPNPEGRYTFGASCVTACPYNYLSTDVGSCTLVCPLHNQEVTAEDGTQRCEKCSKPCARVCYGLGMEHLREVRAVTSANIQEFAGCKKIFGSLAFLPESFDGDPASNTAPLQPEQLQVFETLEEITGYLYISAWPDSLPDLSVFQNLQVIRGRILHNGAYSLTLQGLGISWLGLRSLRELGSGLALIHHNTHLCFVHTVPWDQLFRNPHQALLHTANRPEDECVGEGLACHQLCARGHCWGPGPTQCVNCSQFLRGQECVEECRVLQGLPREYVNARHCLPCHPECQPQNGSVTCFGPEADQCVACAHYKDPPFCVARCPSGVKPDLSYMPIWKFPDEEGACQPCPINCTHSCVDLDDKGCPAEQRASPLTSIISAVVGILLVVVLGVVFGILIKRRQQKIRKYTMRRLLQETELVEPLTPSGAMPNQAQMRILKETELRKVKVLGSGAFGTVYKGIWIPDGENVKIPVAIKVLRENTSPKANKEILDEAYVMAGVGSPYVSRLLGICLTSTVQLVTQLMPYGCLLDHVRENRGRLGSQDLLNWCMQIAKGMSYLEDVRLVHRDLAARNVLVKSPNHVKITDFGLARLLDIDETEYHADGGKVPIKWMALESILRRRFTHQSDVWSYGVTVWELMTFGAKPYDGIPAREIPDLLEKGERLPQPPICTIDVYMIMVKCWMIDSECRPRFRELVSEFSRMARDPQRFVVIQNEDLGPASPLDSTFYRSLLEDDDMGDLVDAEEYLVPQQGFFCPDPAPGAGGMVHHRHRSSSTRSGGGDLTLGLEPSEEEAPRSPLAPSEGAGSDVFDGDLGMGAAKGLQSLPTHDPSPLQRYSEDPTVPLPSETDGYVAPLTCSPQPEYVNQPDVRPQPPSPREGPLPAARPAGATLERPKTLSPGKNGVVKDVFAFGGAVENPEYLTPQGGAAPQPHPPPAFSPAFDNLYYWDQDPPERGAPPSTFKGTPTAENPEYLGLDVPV

Regarding `Cc1cccc(N2CN=c3s/c(=C\c4ccncc4)c(=O)n3C2)c1`, the viability in assay [1] was 86.5%; in assay [3], 86.5% (inactive); in assay [4], 77.4% (inactive); in assay [5] it was 80.8% (inactive); in assay [6] (setting [9]), 91%; in assay [6] (setting [10]), 80.8%. In addition, the Her2 level in assay [2] is 68% (inactive). Moreover, the differential viability (reversal) in assay [6] (H69AR cells + 2 uM doxorubicin) is -10.2% (inactive). The results for the inhibition in assay [7] and in assay [8] were -1.32% (inactive) and -2.42% (inactive), respectively.

`COc1ccc(CCn2c(C)cc(C(=O)CSc3nnnn3C)c2C)cc1`: the viability in assay [1] was 99.5%; in assay [3], 99.5% (inactive); in assay [4], 81.7% (inactive); in assay [5], 101% (inactive); in assay [6] (setting [9]), 104%; in assay [6] (setting [10]), 101%. The Her2 level in assay [2] was 144% (inactive). The differential viability (reversal) in assay [6] (H69AR cells + 2 uM doxorubicin) is -3.11% (inactive). The inhibition is -0.13% (inactive) in assay [7] and -1.83% (inactive) in assay [8].

Regarding `CCOC(=O)CSc1nc2sc(C)c(C)c2c(=O)n1C`, the viability was 104% in assay [1]; 104% (inactive) in assay [3]; 85.4% (inactive) in assay [4]; 94.2% (inactive) in assay [5]; 84.8% in assay [6] (setting [9]); 94.2% in assay [6] (setting [10]). In addition, in assay [2], the Her2 level was 69% (inactive). The differential viability (reversal) in assay [6] (H69AR cells + 2 uM doxorubicin) was 9.32% (inactive). The inhibition was -2.34% (inactive) in assay [7] and -0.17% (inactive) in assay [8].

Consider `Cc1ccc(-c2nnn(CC(=O)N(CC(=O)NC3CCCCC3)c3cnc4ccccc4c3)n2)o1`, for which the viability in assay [1] was 98%; in assay [3] it was 98% (inactive); in assay [4] it was 93.3% (inactive); in assay [5], 96.5% (inactive); in assay [6] (setting [9]), 80.6%; in assay [6] (setting [10]), 96.5%. Also, in assay [2], the Her2 level was 92% (inactive). For the same compound, the differential viability (reversal) in assay [6] (H69AR cells + 2 uM doxorubicin) is 15.9% (inactive). Further, the inhibition in assay [7] is -7.6% (inactive); in assay [8], -1.61% (inactive).

In the case of `COc1ccc(-n2c(=O)[nH]cc(C(=O)Nc3ccc(NC(C)=O)cc3)c2=O)cc1`, the viability is 100% in assay [1]; 100% (inactive) in assay [3]; 98.8% (inactive) in assay [4]; 96.1% (inactive) in assay [5]; 95.7% in assay [6] (setting [9]); 96.1% in assay [6] (setting [10]). Besides, in assay [2], the Her2 level was 106% (inactive). Also, the differential viability (reversal) in assay [6] (H69AR cells + 2 uM doxorubicin) was 0.385% (inactive). Moreover, the inhibition is -3.78% (inactive) in assay [7] and 0% (inactive) in assay [8].

Take `CCOc1cc(S(=O)(=O)Nc2ccccn2)ccc1F`: the viability in assay [1] was 114%; in assay [3] it was 114% (inactive); in assay [4], 108% (inactive); in assay [5], 101% (inactive); in assay [6] (setting [9]), 93.3%; in assay [6] (setting [10]), 101%. For the same compound, the Her2 level in assay [2] is 110% (inactive). In addition, the differential viability (reversal) in assay [6] (H69AR cells + 2 uM doxorubicin) was 7.25% (inactive). The inhibition is -4% (inactive) in assay [7] and -5.9% (inactive) in assay [8].

Turning to `COCCn1c(SCc2csc(-c3ccccc3)n2)nc2ccccc21`, the viability is 94% in assay [1]; 94% (inactive) in assay [3]; 71.5% (inactive) in assay [4]; 88.5% (inactive) in assay [5]; 91.5% in assay [6] (setting [9]); 88.5% in assay [6] (setting [10]). For the same compound, in assay [2], the Her2 level is 98.5% (inactive). In assay [6] (H69AR cells + 2 uM doxorubicin), the differential viability (reversal) is -2.99% (inactive). The results for the inhibition in assay [7] and in assay [8] were 1.3% (inactive) and -8.03% (inactive), respectively.

`CCOc1cc(N2CCOCC2)c(OCC)cc1NC(=O)COC(=O)CCc1c[nH]c2ccccc12`: the viability is 97.5% in assay [1]; 97.5% (inactive) in assay [3]; 105% (inactive) in assay [4]; 99.4% (inactive) in assay [5]; 94.8% in assay [6] (setting [9]); 99.4% in assay [6] (setting [10]). Further, the Her2 level in assay [2] is 98.5% (inactive). Moreover, the differential viability (reversal) in assay [6] (H69AR cells + 2 uM doxorubicin) is 4.66% (inactive). Moreover, the inhibition in assay [7] is -8.38% (inactive); in assay [8], -8.83% (inactive).

Turning to `Cc1n[nH]c(C)c1S(=O)(=O)N1CCCCCC1`, the viability in assay [1] was 98%; in assay [3] it was 98% (inactive); in assay [4], 105% (inactive); in assay [5], 101% (inactive); in assay [6] (setting [9]), 101%; in assay [6] (setting [10]), 101%. Further, the Her2 level in assay [2] is 80% (inactive). Moreover, in assay [6] (H69AR cells + 2 uM doxorubicin), the differential viability (reversal) is 0.14% (inactive). Also, the inhibition in assay [7] is -1.58% (inactive); in assay [8], -3.17% (inactive).

Take `COc1cc(Br)cc(CN2CCN(C/C=C/c3ccccc3)CC2)c1O`: the viability was 81% in assay [1]; 81% (inactive) in assay [3]; 79.5% (inactive) in assay [4]; 93.2% (inactive) in assay [5]; 86% in assay [6] (setting [9]); 93.2% in assay [6] (setting [10]). Also, in assay [2], the Her2 level was 93.5% (inactive). Further, in assay [6] (H69AR cells + 2 uM doxorubicin), the differential viability (reversal) is 7.21% (inactive). For the same compound, the inhibition in assay [7] was 0.93% (inactive); in assay [8] it was 11.3% (inactive).

On to `O=C(CSc1nnc(C2CC2)n1Cc1ccccc1)c1ccc(S(=O)(=O)N2CCOCC2)cc1`, for which the viability in assay [1] is 120%; in assay [3] it was 120% (inactive); in assay [4] it was 95% (inactive); in assay [5], 86.9% (inactive); in assay [6] (setting [9]), 74.4%; in assay [6] (setting [10]), 86.9%. For the same compound, the Her2 level in assay [2] was 92% (inactive). Also, the differential viability (reversal) in assay [6] (H69AR cells + 2 uM doxorubicin) is 12.5% (inactive). The inhibition is -1.82% (inactive) in assay [7] and 6.72% (inactive) in assay [8].

Turning to `COc1ccc(NC(=O)CS(=O)CC(=O)Nc2cc(Cl)ccc2OC)cc1` (stereo not given), the viability in assay [1] is 91.5%; in assay [3], 91.5% (inactive); in assay [4] it was 80.8% (inactive); in assay [5] it was 90.9% (inactive); in assay [6] (setting [9]), 92.1%; in assay [6] (setting [10]) it was 90.9%. In addition, the Her2 level in assay [2] is 106% (inactive). The differential viability (reversal) in assay [6] (H69AR cells + 2 uM doxorubicin) was -1.21% (inactive). Also, the inhibition in assay [7] was -4.36% (inactive); in assay [8] it was -3.67% (inactive).

For `CCCCNc1cc(C)oc(=O)c1C(C)=O`, the viability in assay [1] is 94.5%; in assay [3], 94.5% (inactive); in assay [4], 105% (inactive); in assay [5], 97.9% (inactive); in assay [6] (setting [9]), 90.9%; in assay [6] (setting [10]), 97.9%. Besides, in assay [2], the Her2 level was 107% (inactive). Further, in assay [6] (H69AR cells + 2 uM doxorubicin), the differential viability (reversal) was 7% (inactive). Further, the inhibition in assay [7] was -4.86% (inactive); in assay [8], 3.28% (inactive).

As for `Cc1onc(-c2ccccc2)c1C(=O)Nc1ccc(S(=O)(=O)N2CCCCC2)cc1`, the viability in assay [1] is 95.5%; in assay [3], 95.5% (inactive); in assay [4] it was 58.4% (inactive); in assay [5], 88.9% (inactive); in assay [6] (setting [9]), 92.3%; in assay [6] (setting [10]), 88.9%. Besides, the Her2 level in assay [2] was 94.5% (inactive). Moreover, the differential viability (reversal) in assay [6] (H69AR cells + 2 uM doxorubicin) was -3.39% (inactive). Also, the figures for the inhibition in assay [7] and in assay [8] were -0.77% (inactive) and 1% (inactive), respectively.

Consider `Nc1nnnn1/N=C/c1ccccn1`, for which the viability in assay [1] is 69%; in assay [3] it was 69% (inactive); in assay [4], 114% (inactive); in assay [5], 97.2% (inactive); in assay [6] (setting [9]) it was 86.2%; in assay [6] (setting [10]), 97.2%. Besides, in assay [2], the Her2 level is 108% (inactive). Further, the differential viability (reversal) in assay [6] (H69AR cells + 2 uM doxorubicin) is 11% (inactive). Also, the inhibition is -4.73% (inactive) in assay [7] and 24% (inactive) in assay [8].
